Source: PubChem BioAssay
TNF necrop inh – inhibitors of TNF-alpha induced necroptosis in Jurkat FADD-/- cells. Jurkat FADD-/- TNF necroptosis rescue, ATP luminescence, 24 h; 0 = TNF only, 100 = no-TNF cells. activation (protection from cell death), % at 10 µM. 220,000 tested, 0.068% active;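 active = activation, meaning protection from cell death, of at least 50% relative to plate controls; inactive = activation below 50%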;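 note: necroptosis triggered by 40 ng/mL TNF-alpha added together with compound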
L929 necroptosis – blocks zVAD induced death of L929 cells | L929 zVAD necroptosis rescue, ATP luminescence, 24 h; with zVAD 60 µM | viability rescue, % at 10 µM | 220,000 tested, 0.38% active | AID 1377;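 active = activation, scaled between plate controls, above about 75%, limit read from the data; inactive = activation under that limit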
E-sel TNF inh – TNF alpha driven E-selectin expression inhibition; 120,000 tested, 0.71% active; AID 1246; HUVEC TNFa-induced E-selectin immunofluorescence, high content; inhibition, % at 2 µM;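 active = inhibition above the batch mean plus 3 SD, and confirmed as a hit on visual image review, cut at about 43% in these data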
HSV replic up – increases HSV replication in cells. HSV replication augmentation in cells, fold increase. maximum fold increase. 220,000 tested, 0.005% active. AID 1956; in the data active = maximum fold increase above about 1.5; tested in PC3 cells
Mdm2 ligase inh – inhibitors of human Mdm2 E3 ubiquitin ligase; Q00987; AID 1230; 210,000 tested, 0.11% active; cell-based MDM2 ubiquitination luciferase reporter, 2 h; 0 = plate control, 100 = twice control, blank-subtracted; signal enhancement, % at 5 µM;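 active = signal enhancement of 30% or more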;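 note: luminescence tracks abundance of the self-degrading MDM2-luciferase fusion protein; higher signal means inhibition of MDM2 E3 ligase activity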
Target sequence (Q00987 whole entry, looked up, the tested form may be a part): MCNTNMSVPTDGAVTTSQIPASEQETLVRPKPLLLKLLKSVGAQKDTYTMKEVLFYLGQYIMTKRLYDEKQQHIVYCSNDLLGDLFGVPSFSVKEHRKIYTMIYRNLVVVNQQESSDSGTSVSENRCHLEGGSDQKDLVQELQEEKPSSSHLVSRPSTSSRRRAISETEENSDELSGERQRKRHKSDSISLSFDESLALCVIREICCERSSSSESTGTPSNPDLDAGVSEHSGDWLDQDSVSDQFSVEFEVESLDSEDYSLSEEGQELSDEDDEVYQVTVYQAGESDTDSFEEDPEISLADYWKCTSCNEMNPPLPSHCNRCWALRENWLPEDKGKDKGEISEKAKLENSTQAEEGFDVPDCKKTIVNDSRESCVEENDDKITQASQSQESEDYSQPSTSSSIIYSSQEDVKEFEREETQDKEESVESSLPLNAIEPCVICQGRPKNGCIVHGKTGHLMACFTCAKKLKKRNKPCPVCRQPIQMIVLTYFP
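Assay system: stable mammalian line carrying autodegrading MDM2–luciferase fusion reporter; amount: 2000 cells seeded into each well; buffer or medium: DMEM; benchmarks: plate control and blank wells; signal: luciferase luminescence; timing: 2 h compound exposure at 37 °C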
Hits are given with their value; 0 = inactive; - = no result given. A selection: hits, their analogues and other compounds. The true share with any hit is near 0.89%.

SMILES	TNF necrop inh	L929 necroptosis	E-sel TNF inh	HSV replic up	Mdm2 ligase inh
O=C(CSCc1ccc(F)cc1)Nc1ccc(F)cc1	79	0	0	0	0
Cc1cnc(NC(=O)CSc2ccc(Cl)cc2)s1	0	0	0	0	0
COc1ccc(CCN2C(=NC(=O)CC(C)C)SC3CS(=O)(=O)CC32)cc1OC (configuration not stated)	0	0	-	0	0
Cc1ccc(NC(=O)CSc2nc3ccccc3c3nc(CCc4c(C)n[nH]c4C)nn23)cc1F	0	0	82	0	0
CC1=C(C(=O)NC(C)CCc2ccccc2)C2(CCC(C)CC2)OC1=O (configuration not stated)	0	0	-	0	36
CC1=C(C(=O)NC(C)c2ccccc2)C2(CCC(C)CC2)OC1=O (configuration not stated)	0	0	-	0	-
Cc1cc(S(=O)(=O)N2CCN(c3ccccc3O)CC2)c(C)s1	0	0	57	0	0
Cn1c(=O)c2c(nc(SCC(=O)NC34CC5CC(CC(C5)C3)C4)n2C)n(C)c1=O	0	0	68	0	0
CS(=O)(=O)C1=NSC2=NC(=O)/C(=C\c3cccn3-c3ccc(Cl)cc3)C(=N)N21	0	0	100	0	0
CCOC(=O)N1CCN(C(=O)C2CCCN(S(=O)(=O)c3cc(C)ccc3OC)C2)CC1 (configuration not stated)	0	0	0	0	79
Cc1ccc(OCC(=O)N/N=C/c2c[nH]c3ccccc23)c([N+](=O)[O-])c1	0	0	0	0	0
O=C(CCC(=O)N/N=C/c1cc(Cl)cc(Cl)c1O)NCc1ccccc1	0	0	-	0	0
Cc1cc(C)n(C(=O)CNC(=O)CCc2ccccc2)n1	0	0	99	0	0
CCOc1ccccc1N1CCN(C(=O)CCCc2nc3ccccc3s2)CC1	0	0	-	0	0
CC1(C)CC2CC(C)(CN2C(=S)Nc2ccccc2F)C1 (configuration not stated)	0	0	-	0	0
CN1c2ccccc2C2(C)CCCC3=Cc4cc([N+](=O)[O-])cc([N+](=O)[O-])c4OC312 (configuration not stated)	0	0	0	0	0
CN1C(=O)S/C(=C\c2ccccc2OCc2ccc(C(=O)O)cc2)C1=O	0	0	100	0	0
COc1ccc(-c2oc3ccccc3c(=O)c2OC(=O)c2ccc(C)cc2)cc1	0	0	0	0	0
O=C(Nc1ccc(F)c(Cl)c1)Nc1ccc(Cl)cn1	0	0	0	0	0
Cc1cc(C)c2c(=O)[nH]c(SCC(=O)c3ccc(C)c(C)c3)nc2n1	0	0	-	0	0
COCc1cc(=O)[nH]c(Nc2nc3ccc(C)cc3o2)n1	0	0	0	0	36
O=C1CC(c2ccccc2)CC(O)=C1C=NCc1ccccc1Cl (configuration not stated)	0	0	0	-	0
CCN(CC)S(=O)(=O)c1ccc(-c2nnc(SCC(=O)Nc3ccc(OC)cc3)o2)cc1	0	0	64	0	0
CCn1c2ccc(/C(C)=N\O)cc2c2cc(/C(C)=N\O)ccc21	0	0	100	0	0
Cc1nn(CC2CC2)c(=O)n1-c1ccccc1	0	0	-	0	0
SMILES	TNF necrop inh	L929 necroptosis	E-sel TNF inh	HSV replic up	Mdm2 ligase inh
CCc1cc(OCCOCCN(C)C)ccc1Cl	0	-	92	0	0
CCOC(=O)c1c(C)[nH]c(C=Nc2ccccc2)c1O	0	0	0	0	0
COC(=O)c1nnn(-c2ccc(F)c(Cl)c2)c1C(=O)OC	0	0	-	0	0
O=c1c2ccccc2c(-c2ccccc2)nn1Cc1c(Cl)cccc1Cl	0	0	0	0	0
COC(C(=O)Nc1cccc(F)c1)c1ccccc1 (configuration not stated)	79	0	-	0	0
Cc1cc(OCC(=O)Nc2ccncc2)ccc1[N+](=O)[O-]	0	0	-	0	0
O=C1CC(c2cccc(Cl)c2)CC(O)=C1C=NC1CCCC1 (configuration not stated)	0	0	0	0	32
CC(C)c1c(O)cc(-c2ccncc2)n(-c2ccc(Cl)cc2)c1=O	0	0	68	0	0
Cc1cc(CNC(=O)Cn2nc(C)c([N+](=O)[O-])c2C)c2ccccc2n1	0	0	-	0	0
COc1ccc(C(=O)C2CCCN(Cc3c(C)[nH]c4ccccc34)C2)c(OC)c1 (configuration not stated)	0	0	-	0	0
CCN(CC)CCNC(=O)CS(=O)Cc1nc(-c2ccccc2Cl)oc1C (configuration not stated)	0	0	71	0	0
Clc1cccc(Cl)c1Cn1ccc(C2CC2)n1	97	0	-	0	0
Cc1ccc(Oc2ccccc2/C=C2\SC(=O)N(C)C2=O)cc1	52	0	0	0	0
Cc1c(NC(=O)CN2CC(C)OC(C)C2)c(=O)n(-c2ccccc2)n1C (configuration not stated)	0	0	66	0	0
CCn1cc(/C=C/C(=O)Nc2ccc(C)cc2Br)cn1	0	0	-	0	0
Cc1ccc(CSCC(=O)Nc2ccc(F)cc2)cc1	0	0	-	0	0
COc1ccc(-c2nnc(SCC(=O)N3CCOCC3)o2)cc1OC	0	0	96	0	0
COc1ccc(OC(C)C(=O)Nc2ccccc2C(F)(F)F)cc1 (configuration not stated)	0	0	-	0	262
C=C(C)c1sc(-c2ccc(Cl)cc2)nc1C	-	-	-	0	-
CCN1CCN(Cc2ccc(NC(=O)c3cc(NC(=O)c4nccnc4N)cc(OC)c3)cc2C(F)(F)F)CC1	0	0	-	0	0
CC1CCC2=NN(C(=O)c3ccco3)C(O)(C(F)(F)F)C2C1 (configuration not stated)	0	0	-	0	0
c1csc(C(c2nnnn2C2CCCC2)N2CCCC3(CCCCC3)C2)c1 (configuration not stated)	0	0	57	0	0
O=S(=O)(Cc1cc(NCc2ccccc2)nc(-c2ccccn2)n1)c1ccccc1	0	0	0	0	0
CCn1c(=O)cc(SCC(=O)N2CCN(C3CCCCC3)CC2)c2ccccc21	0	0	67	0	0
O=C(CSc1ccc(Cl)cc1)N1N=CCC1c1ccccc1 (configuration not stated)	100	0	-	0	0
SMILES	TNF necrop inh	L929 necroptosis	E-sel TNF inh	HSV replic up	Mdm2 ligase inh
CCOC(=O)c1cn(Cc2ccccc2)c(C(=O)OC(C)(C)C)c1O	-	-	-	0	-
COC(=O)c1nnn(-c2ccc(Cl)c(Cl)c2)c1C(=O)OC	0	0	73	0	0
Cn1c(NCCN2CCCCC2)cc(=O)n(C)c1=O	0	0	81	0	0
CC(C)c1cc(O)c(-c2ccccc2)c(=O)n1-c1ccc(Cl)cc1	0	0	-	0	0
Cc1nn(C2CCS(=O)(=O)C2)c(Cl)c1/C=C/C(=O)OCC(N)=O (configuration not stated)	0	0	-	0	0
CCn1cc(/C=C/C(=O)Nc2ccn(Cc3c(F)c(F)cc(F)c3F)n2)cn1	78	0	0	0	0
Cc1ccc(OCCOCCN(C)C)c(Cl)c1	0	0	-	0	0
O=C(c1cccc(F)c1)N1CCN(c2cc(N3CCCCC3)c(F)cc2[N+](=O)[O-])CC1	0	0	51	0	0
O=C(CSC1=NNC(c2ccccn2)S1)Nc1ccc(C(F)(F)F)cc1 (configuration not stated)	0	0	-	0	37
